Source: ChEMBL document CHEMBL4004832, “Synthesis, surfactant properties and antimicrobial activities of methyl glycopyranoside ethers” (2017)
In brackets after ≈: the same amount, converted by molar mass.

Experiments:
[1] = Surfactant property of the compound in water assessed as critical micelle concentration or minimal hydrotropic concentration by platinum rod based tensiometric method
Method in brief: (§1)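 Surface tension of aqueous solutions was measured by a rod method based on the Wilhelmy plate. Water was progressively concentrated with a stock surfactant solution at constant volume. At each concentration, readings continued until stable (SD of the last 5 values 0.2 mN/m). MHC or CMC and the plateau γsat were taken from the tension vs concentration curves.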

[2] = test system: Staphylococcus aureus; experiment: Antibacterial activity against Staphylococcus aureus ATCC 29213 after 18 hrs by broth microdilution assay; type: functional; settings: ATCC 29213, 18 h
Method in brief: (§2)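 Broth MIC testing on Gram-positive strains followed CLSI M100-S17 recommendations. […] Values are in mmol/L. Amoxicillin was the control for Listeria and Enterococcus strains and oxacillin for S. aureus strains.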

[3] = test system: Staphylococcus aureus; experiment: Bactericidal activity against Staphylococcus aureus ATCC 29213 after 18 hrs by broth microdilution assay; type: functional
Method in brief: (§3)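 MBC is the lowest concentration giving at least 99.9% reduction of the initial inoculum. Values are in mmol/L.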

[4] = test system: Listeria monocytogenes; experiment: Antibacterial activity against Listeria monocytogenes CIP 103575 after 18 hrs by broth microdilution assay; type: functional; settings: CIP 103575, 18 h; method in brief: as §2
[5] = test system: Enterococcus faecalis; experiment: Bactericidal activity against Enterococcus faecalis ATCC 29212 after 18 hrs by broth microdilution assay; type: functional; method in brief: as §3
[6] = test system: Enterococcus faecalis; experiment: Antibacterial activity against Enterococcus faecalis ATCC 29212 after 18 hrs by broth microdilution assay; type: functional; settings: ATCC 29212, 18 h; method in brief: as §2
[7] = test system: Listeria monocytogenes; experiment: Bactericidal activity against Listeria monocytogenes CIP 103575 after 18 hrs by broth microdilution assay; type: functional; method in brief: as §3
[8] = test system: Pseudomonas aeruginosa; experiment: Antibacterial activity against Pseudomonas aeruginosa ATCC 27853 after 18 hrs by broth microdilution assay; type: functional; settings: ATCC 27853, 18 h
[9] = test system: Escherichia coli; experiment: Antibacterial activity against Escherichia coli ATCC 8739 after 18 hrs by broth microdilution assay; type: functional; settings: ATCC 8739, 18 h
[10] = Surfactant property of the compound in aqueous solution assessed as critical micelle concentration or minimal hydrotropic concentration; method in brief: as §1
[11] = test system: Listeria monocytogenes; experiment: Antibacterial activity against Listeria monocytogenes isolate 015189074801 after 18 hrs by broth microdilution assay; type: functional; settings: isolate 015189074801, 18 h; method in brief: as §2
[12] = test system: Enterococcus faecium; experiment: Antibacterial activity against […] Enterococcus faecium isolate 0151850763 after 18 hrs by broth microdilution assay; type: functional; settings: isolate 0151850763, 18 h
Method in brief: (§4)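 Enterococcus faecium strains (reference, clinical isolates, VanA isolate) tested by MIC following CLSI recommendations (M100-S17), with amoxicillin as control. […] Values are expressed in mmol/L.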

[13] = test system: Enterococcus faecium; experiment: Antibacterial activity against Enterococcus faecium isolate 015205261801 after 18 hrs by broth microdilution assay; type: functional; settings: isolate 015205261801, 18 h; method in brief: as §4
[14] = test system: Enterococcus faecalis; experiment: Antibacterial activity against Enterococcus faecalis isolate 015206179901 after 18 hrs by broth microdilution assay; type: functional; settings: isolate 015206179901, 18 h; method in brief: as §2
[15] = test system: Listeria monocytogenes; experiment: Antibacterial activity against Listeria monocytogenes isolate 015181840701 after 18 hrs by broth microdilution assay; type: functional; settings: isolate 015181840701, 18 h; method in brief: as §2
[16] = test system: Listeria monocytogenes; experiment: Antibacterial activity against Listeria monocytogenes isolate 015170199001 after 18 hrs by broth microdilution assay; type: functional; settings: isolate 015170199001, 18 h; method in brief: as §2
[17] = test system: Enterococcus faecium; experiment: Antibacterial activity against Enterococcus faecium CIP 103510 after 18 hrs by broth microdilution assay; type: functional; settings: CIP 103510, 18 h; method in brief: as §4
[18] = test system: Enterococcus faecium; experiment: Antibacterial activity against Enterococcus faecium isolate 015205731401 after 18 hrs by broth microdilution assay; type: functional; settings: isolate 015205731401, 18 h; method in brief: as §2
[19] = test system: Staphylococcus aureus; experiment: Antibacterial activity against daptomycin-resistant Staphylococcus aureus isolate ST 2015-0989 after 18 hrs by broth microdilution assay; type: functional; settings: isolate ST 2015-0989, 18 h
Method in brief: (§5)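 Staphylococcus aureus reference strains and methicillin- and daptomycin-resistant isolates tested by MIC according to CLSI guidance (M100-S17), with oxacillin as control. The endpoint is the lowest concentration with no growth in all replicates versus a negative control at 18 h. Values are reported in mmol/L.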

[20] = test system: Staphylococcus aureus; experiment: Antibacterial activity against methicillin-resistant Staphylococcus aureus Mu3 after 18 hrs by broth microdilution assay; type: functional; settings: Mu3, 18 h; method in brief: as §5
[21] = test system: Staphylococcus aureus; experiment: Antibacterial activity against methicillin-resistant Staphylococcus aureus isolate HT 2004-0012 after 18 hrs by broth microdilution assay; type: functional; settings: isolate HT 2004-0012, 18 h; method in brief: as §5
[22] = test system: Staphylococcus aureus; experiment: Antibacterial activity against methicillin-resistant Staphylococcus aureus LAC USA300 after 18 hrs by broth microdilution assay; type: functional; method in brief: as §5
[23] = test system: Staphylococcus aureus; experiment: Antibacterial activity against methicillin-resistant Staphylococcus aureus isolate HT 2002-0417 after 18 hrs by broth microdilution assay; type: functional; settings: isolate HT 2002-0417, 18 h; method in brief: as §5
[24] = test system: Staphylococcus aureus; experiment: Antibacterial activity against Staphylococcus aureus ATCC 25923 after 18 hrs by broth microdilution assay; type: functional; settings: ATCC 25923, 18 h; method in brief: as §5
[25] = test system: Staphylococcus aureus; experiment: Antibacterial activity against daptomycin-resistant Staphylococcus aureus isolate ST 2015-0188 after 18 hrs by broth microdilution assay; type: functional; settings: isolate ST 2015-0188, 18 h; method in brief: as §5
[26] = test system: Staphylococcus aureus; experiment: Antibacterial activity against daptomycin-resistant Staphylococcus aureus isolate ST 2014-1288 after 18 hrs by broth microdilution assay; type: functional; settings: isolate ST 2014-1288, 18 h; method in brief: as §5
[27] = test system: Staphylococcus aureus; experiment: Antibacterial activity against methicillin-resistant Staphylococcus aureus isolate LY 1999-0053 after 18 hrs by broth microdilution assay; type: functional; settings: isolate LY 1999-0053, 18 h; method in brief: as §5
[28] = test system: Staphylococcus aureus; experiment: Antibacterial activity against methicillin-resistant Staphylococcus aureus isolate HT 2006-1004 after 18 hrs by broth microdilution assay; type: functional; settings: isolate HT 2006-1004, 18 h; method in brief: as §5

CCCCCCCCCCCCO[C@H]1[C@H](O)[C@@H](O)[C@@H](OC)O[C@@H]1CO
CMC [1]: 0.046 mmol/L

CCCCCCCCCCOC[C@H]1O[C@H](OC)[C@H](O)[C@@H](O)[C@@H]1O
MIC [2]: 2000 µM (≈ 669 µg/mL) | MBC<=99.9 [3]: 2000 µM (≈ 669 µg/mL) | CMC [1]: 0.277 mmol/L | MIC [4]: 500 µM (≈ 167 µg/mL) | MBC<=99.9 [5]: 500 µM (≈ 167 µg/mL) | MIC [6]: 500 µM (≈ 167 µg/mL) | MBC<=99.9 [7]: 500 µM (≈ 167 µg/mL)

CCCCCCC[C@@H]1OC[C@H]2O[C@H](OC)[C@H](O)[C@@H](O)[C@@H]2O1
MIC [2]: > 4000 µM | MIC [8]: > 4000 µM | CMC [1]: 2.5 mmol/L | MIC [9]: > 4000 µM | MIC [4]: 2000 µM (≈ 609 µg/mL) | MIC [6]: > 4000 µM

CCCCCCCCCCC[C@@H]1OC[C@H]2O[C@H](OC)[C@H](O)[C@@H](O)[C@@H]2O1
CMC [1]: > 0.06 mmol/L

CCCCCCCCCCCCO[C@@H]1O[C@H](CO)C(O[C@H]2O[C@H](CO)[C@@H](O)[C@H](O)[C@H]2O)[C@H](O)[C@H]1O (single isomer, unassigned)
CMC [10]: 0.2 mmol/L

CCCCCCCCCCCC(=O)OC[C@H]1O[C@H](O[C@H]2[C@H](O)[C@@H](O)C(O)O[C@@H]2CO)[C@H](O)[C@@H](O)[C@@H]1O (some centres undefined)
CMC [10]: 0.24 mmol/L

CCCCCCCCCCCCO[C@H]1O[C@H](CO)C(O[C@H]2O[C@H](CO)[C@@H](O)[C@H](O)[C@H]2O)[C@H](O)[C@H]1O (single isomer, unassigned)
CMC [10]: 0.15 mmol/L

CCCCCCCCCCCCOC[C@H]1O[C@H](OC)[C@H](O)[C@@H](O)[C@@H]1O
MIC [2]: 40 µM (≈ 14.5 µg/mL) | CMC [1]: 0.03 mmol/L | MIC [4]: 40 µM (≈ 14.5 µg/mL)

CC1(C)S[C@@H]2[C@H](NC(=O)[C@H](N)c3ccc(O)cc3)C(=O)N2[C@H]1C(=O)O [AMOXICILLIN]
MIC [11]: 2 µM (≈ 0.731 µg/mL) | MIC [12]: 500 µM (≈ 183 µg/mL) | MIC [13]: 250 µM (≈ 91.4 µg/mL) | MIC [14]: 2 µM (≈ 0.731 µg/mL) | MIC [15]: 2 µM (≈ 0.731 µg/mL) | MIC [16]: 4 µM (≈ 1.46 µg/mL) | MIC [17]: 60 µM (≈ 21.9 µg/mL) | MIC [4]: 2 µM (≈ 0.731 µg/mL) | MIC [18]: 250 µM (≈ 91.4 µg/mL) | MIC [6]: 2 µM (≈ 0.731 µg/mL)

Cc1onc(-c2ccccc2)c1C(=O)N[C@@H]1C(=O)N2[C@@H]1SC(C)(C)[C@@H]2C(=O)O [OXACILLIN]
MIC [2]: 1 µM (≈ 0.401 µg/mL) | MIC [19]: 320 µM (≈ 128 µg/mL) | MIC [20]: 640 µM (≈ 257 µg/mL) | MIC [21]: 80 µM (≈ 32.1 µg/mL) | MIC [22]: 160 µM (≈ 64.2 µg/mL) | MIC [23]: 160 µM (≈ 64.2 µg/mL) | MIC [24]: 50 µM (≈ 20.1 µg/mL) | MIC [25]: 160 µM (≈ 64.2 µg/mL) | MIC [26]: 160 µM (≈ 64.2 µg/mL) | MIC [27]: 160 µM (≈ 64.2 µg/mL) | MIC [28]: 320 µM (≈ 128 µg/mL)

CCCCCCOC[C@H]1O[C@H](OC)[C@H](O)[C@@H](O)[C@@H]1O
MIC [2]: > 4000 µM | MIC [8]: > 4000 µM | CMC [1]: 13.4 mmol/L | MIC [9]: > 4000 µM | MIC [4]: > 4000 µM | MIC [6]: > 4000 µM

CCCC[C@@H]1OC[C@H]2O[C@H](OC)[C@H](O)[C@@H](O)[C@@H]2O1
MIC [2]: > 4000 µM | MIC [8]: > 4000 µM | CMC [1]: 82 mmol/L | MIC [9]: > 4000 µM | MIC [4]: > 4000 µM | MIC [6]: > 4000 µM
